In PMC4981499 (Nature, 2014):
Values after ≈ are worked out from the molar mass of the structure shown.

Experiments:
K. pneumoniae N11-2218 = test: MIC; assay type: cell-based; details: meropenem alone; K. pneumoniae N11-2218 (CRE)
Procedure, shortened: (§1)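 Checkerboard microdilution with 8 concentrations each of meropenem and test compound in serial ½ dilutions, run in duplicate, and the mean was used. MIC was the lowest concentration with no growth. Each FIC was the concentration in the presence of the co-compound in a no-growth well divided by that compound's MIC; the FIC index is the sum of the two FICs.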

E. coli BW25113 = test: MIC; assay type: cell-based; details: Escherichia coli
Procedure, shortened: as §1

[1] = tested on: NDM-1-positive K. pneumoniae N11-2218; test: Mouse systemic infection, organ bacterial load; assay type: in vivo, CD1 mice; details: s.c., spleen burden 48 h after infection
Procedure, shortened: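 Female CD1 mice, 7–9 weeks, infected i.p. with 2×10⁶ cfu K. pneumoniae N11-2218. Treated s.c. 30 minutes post infection with test compound, meropenem, their combination, or PBS. Euthanized at 48 h; spleen and liver were homogenized in PBS, serially diluted and plated on Brilliant Green agar for cfu counts.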

[2] = tested on: NDM-1-positive K. pneumoniae N11-2218; test: Mouse lethal systemic infection, survival; assay type: in vivo, CD1 mice; details: meropenem (10 mg/kg) alone or AMA (30 mg/kg) alone, single s.c. dose
Procedure, shortened: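 Female CD1 mice, 7–9 weeks, randomized 5 per cage. Infected i.p. with 5×10⁷ cfu K. pneumoniae N11-2218. A single s.c. dose was given 30 minutes post infection: meropenem 10 mg/kg, test compound 30 mg/kg, their combination, or PBS. Mice were monitored for endpoint until day 4. Preparation, infection and processing were done by two independent investigators for blinding.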

C[C@@H](O)[C@H]1C(=O)N2C(C(=O)O)=C(S[C@@H]3CN[C@H](C(=O)N(C)C)C3)[C@H](C)[C@H]12 [meropenem]
MIC (K. pneumoniae N11-2218): 32 µg/mL (≈ 83.4 µM)
MIC (E. coli BW25113): 0.008 to 0.016 µg/mL (≈ 0.0209 to 0.0417 µM)
Response of infection to meropenem monotherapy [1]: resistant to meropenem monotherapy at doses below 50 mg/kg
Prevention of lethal infection by monotherapy [2]: unable to prevent lethal infection
